Our source for the IC50, viability and Activity values is ChEMBL document CHEMBL4014266, “Anti-Neurodegenerative Biflavonoid Glycosides from Impatiens balsamina” (J Nat Prod, 2017).

Data set [1] deals with BV-2. Put plainly: Antiinflammatory activity in mouse BV2 cells assessed as inhibition of LPS-induced nitrite production after 24 hrs by Griess assay. The class given is functional, cell-based. The note with it: BV-2, 24 h. Put shortly: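 BV-2 microglia seeded at 4 × 10^4 cells/well, exposed to graded doses of compounds with LPS stimulation. Nitrite quantified against a sodium nitrite standard curve; IC50 taken as the concentration giving 50% inhibition of NO production. L-NMMA as positive control. Mean ± SD of three independent experiments.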
(In general: Griess reagent forms a coloured azo dye with nitrite.)

The nature of data set [2]: Cytotoxicity against mouse BV2 cells assessed as cell viability at 20 uM after 24 hrs by MTT assay relative to control. The class given is cell-based, BV-2. The settings on record: read-out: Activity. Put shortly:
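BV-2 cells seeded at 4 × 10^4 cells/well, treated with 20 μM compound; viability read by MTT and expressed as percent. Mean ± SD of three independent experiments.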

Data set [3] deals with C6. Put plainly: Neuroprotective activity in rat C6 cells assessed as NGF secretion at 20 uM after 24 hrs by ELISA relative to control. It is filed as functional. Put shortly:
(§1)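 C6 cells seeded at 1 × 10^5 cells/well; after 1 d switched to serum-free DMEM with 20 μM compound for 24 h. NGF in conditioned medium measured by ELISA as percent of untreated control (100%); viability by MTT as percent. 6-shogaol as positive control.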
On the technique in general: ELISA stands for enzyme-linked immunosorbent assay.

A short description of data set [4]: Cytotoxicity against rat C6 cells assessed as cell viability at 20 uM after 24 hrs by MTT assay relative to control. It is filed as cell-based. The note with it: read-out: Activity. Put shortly:
as §1

Data set [5] deals with A549. Kind of data set: Cytotoxicity against human A549 cells after 48 hrs by SRB assay. It is filed as functional, cell-based. The note with it: A549, 48 h. Put shortly: (§2)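 Quantitative staining of cellular protein with sulforhodamine B across human tumour lines A549, SK-OV-3, SK-MEL-2 and Bt549; IC50 derived. Etoposide served as positive control.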
A general note: The SRB assay estimates cell density from bound dye.

Data set [6] has as its system SK-OV-3. Put plainly: Cytotoxicity against human SKOV3 cells after 48 hrs by SRB assay. It is filed as functional, cell-based. The settings on record: SK-OV-3, 48 h. Put shortly:
as §2

The test system of data set [7] is SK-MEL-2. Put plainly: Cytotoxicity against human SK-MEL-2 cells after 48 hrs by SRB assay. It is filed as functional, cell-based. The settings on record: SK-MEL-2, 48 h. Put shortly:
as §2

The test system of data set [8] is BT-549. Kind of data set: Cytotoxicity against human BT549 cells after 48 hrs by SRB assay. The class given is functional, cell-based. The settings on record: BT-549, 48 h. Put shortly: as §2

A value given as a limit tells only on which side of the number the result lay.

As usually defined, the IC50 is the point on the concentration scale where inhibition reaches its midpoint. `C[C@@H]1O[C@@H](OC[C@H]2O[C@@H](Oc3c(-c4ccc(O)cc4)oc4c([C@]56O[C@@]5(c5ccc(O)cc5)Oc5cc(O)cc(O)c5C6=O)c(O)cc(O)c4c3=O)[C@H](O)[C@@H](O)[C@@H]2O)[C@H](O)[C@H](O)[C@H]1O`: the IC50 in data set [1] is 31 µM; in data set [5], > 10 µM; in data set [6], > 10 µM; in data set [7], > 10 µM; in data set [8], > 10 µM. The viability at 24 h, 20 µM in data set [2] amounted to 100%; in data set [4], 109%. For the same compound, in data set [3], the Activity is given as 74.27%.

With `C[C@@H]1O[C@@H](OC[C@H]2O[C@@H](Oc3c(-c4ccc(O)cc4)oc4c([C@@]56O[C@]5(c5ccc(O)cc5)Oc5cc(O)cc(O)c5C6=O)c(O)cc(O)c4c3=O)[C@H](O)[C@@H](O)[C@@H]2O)[C@H](O)[C@H](O)[C@H]1O`, the half-maximal inhibitory concentration (IC50) is 39.2 µM in data set [1]; > 10 µM in data set [5]; > 10 µM in data set [6]; > 10 µM in data set [7]; > 10 µM in data set [8]. Further, the viability at 24 h, 20 µM in data set [2] came out at 99.9%; in data set [4] it was 102%. Moreover, in data set [3], the Activity turned out to be 88.36%.

In the case of `O=c1c(O[C@@H]2O[C@H](CO)[C@@H](O)[C@@H](O)[C@H]2O)c(-c2ccc(O)cc2)oc2cc(O)cc(O)c12`, the IC50 is 80.4 µM in data set [1]; > 10 µM in data set [5]; > 10 µM in data set [6]; > 10 µM in data set [7]; > 10 µM in data set [8]. In addition, the viability at 24 h, 20 µM was determined as 97.5% in data set [2] and 105% in data set [4]. Besides, in data set [3], the Activity is recorded as 83.79%.

In the case of `O=C1c2c(O)cc(O)cc2O[C@]2(c3ccc(O)cc3)O[C@]12c1c(O)cc(O)c2c(=O)c(O[C@@H]3O[C@H](CO)[C@@H](O)[C@H](O)[C@H]3O)c(-c3ccc(O)cc3)oc12`, the half-maximal inhibitory concentration (IC50) in data set [1] is 56.9 µM; in data set [5], > 10 µM; in data set [6], > 10 µM; in data set [7] it was > 10 µM; in data set [8], > 10 µM. Moreover, the viability at 24 h, 20 µM is 104% in data set [2] and 107% in data set [4]. Also, the Activity in data set [3] was determined as 90.12%.

Take `O=C1c2c(O)cc(O)cc2O[C@@]2(c3ccc(O)cc3)O[C@@]12c1c(O)cc(O)c2c(=O)c(O[C@@H]3O[C@H](CO)[C@@H](O)[C@H](O)[C@H]3O)c(-c3ccc(O)cc3)oc12`: the IC50 was 33.3 µM in data set [1]; > 10 µM in data set [5]; > 10 µM in data set [6]; > 10 µM in data set [7]; > 10 µM in data set [8]. The viability at 24 h, 20 µM came out at 110% in data set [2] and 113% in data set [4]. In addition, in data set [3], the Activity was 121.42%.

In the case of `C[C@@H]1O[C@@H](O[C@H]2[C@H](Oc3c(-c4ccc(O)cc4)oc4cc(O)cc(O)c4c3=O)O[C@H](CO)[C@@H](O)[C@@H]2O)[C@H](O)[C@H](O)[C@H]1O`, the 50% inhibitory concentration (IC50) in data set [1] was 31.7 µM; in data set [5] it was > 10 µM; in data set [6], > 10 µM; in data set [7], > 10 µM; in data set [8] it was > 10 µM. The viability at 24 h, 20 µM is 103% in data set [2] and 102% in data set [4]. Besides, in data set [3], the Activity worked out at 123.31%.

For `O=C1c2c(O)cc(O)cc2O[C@H](c2cc(O)c(O)c(O)c2)[C@H]1O` [AMPELOPSIN], the half-inhibitory concentration (IC50) is 32.7 µM in data set [1]; > 10 µM in data set [5]; > 10 µM in data set [6]; > 10 µM in data set [7]; > 10 µM in data set [8]. Further, the viability at 24 h, 20 µM worked out at 97% in data set [2] and 110% in data set [4]. In addition, the Activity in data set [3] was 172.04%.

On to `O=c1c(O[C@@H]2O[C@H](CO)[C@@H](O)[C@H](O)[C@H]2O)c(-c2ccc(O)cc2)oc2cc(O)cc(O)c12` [ASTRAGALIN], for which the half-inhibitory concentration (IC50) in data set [1] is 23.5 µM; in data set [5], > 10 µM; in data set [6], > 10 µM; in data set [7], > 10 µM; in data set [8], > 10 µM. Further, the viability at 24 h, 20 µM in data set [2] was found to be 97.5%; in data set [4] it was 115%. Moreover, the Activity in data set [3] stood at 114.67%.

Take `COc1cc([C@@H]2c3cc4c(cc3[C@@H](O[C@@H]3O[C@@H]5CO[C@@H](C)O[C@H]5[C@H](O)[C@H]3O)[C@H]3COC(=O)[C@H]23)OCO4)cc(OC)c1O` [ETOPOSIDE]: the half-maximal inhibitory concentration (IC50) in data set [5] stood at 0.92 µM; in data set [6] it was 1.95 µM; in data set [7] it was 1.1 µM; in data set [8] it was 1.24 µM.

With `O=c1c(O[C@@H]2O[C@H](CO)[C@@H](O)[C@H](O)[C@H]2O)c(-c2ccc(O)c(O)c2)oc2cc(O)cc(O)c12` [ISOQUERCETIN], the concentration for half-maximal inhibition (IC50) was 55.6 µM in data set [1]; > 10 µM in data set [5]; > 10 µM in data set [6]; > 10 µM in data set [7]; > 10 µM in data set [8]. For the same compound, the viability at 24 h, 20 µM turned out to be 95.6% in data set [2] and 107% in data set [4]. In addition, the Activity in data set [3] turned out to be 98.67%.

Take `O=c1c(O)c(-c2ccc(O)cc2)oc2cc(O)cc(O)c12` [KAEMPFEROL]: the half-inhibitory concentration (IC50) was 8.86 µM in data set [1]; > 10 µM in data set [5]; > 10 µM in data set [6]; > 10 µM in data set [7]; > 10 µM in data set [8]. For the same compound, the viability at 24 h, 20 µM in data set [2] was determined as 119%; in data set [4], 97.2%. In data set [3], the Activity was 115.98%.

On to `C[C@@H]1O[C@@H](OC[C@H]2O[C@@H](Oc3c(-c4ccc(O)cc4)oc4cc(O)cc(O)c4c3=O)[C@H](O)[C@@H](O)[C@@H]2O)[C@H](O)[C@H](O)[C@H]1O` [NICOTIFLOROSIDE], for which the IC50 in data set [1] is 44.4 µM; in data set [5], > 10 µM; in data set [6], > 10 µM; in data set [7], > 10 µM; in data set [8], > 10 µM. The viability at 24 h, 20 µM in data set [2] stood at 97.9%; in data set [4], 99.6%. Also, the Activity in data set [3] was determined as 97.59%.

Consider `O=c1c(O)c(-c2ccc(O)c(O)c2)oc2cc(O)cc(O)c12` [QUERCETIN], for which the half-inhibitory concentration (IC50) in data set [1] is 19.1 µM; in data set [5] it was > 10 µM; in data set [6], > 10 µM; in data set [7], > 10 µM; in data set [8] it was > 10 µM. Also, the results for the viability at 24 h, 20 µM in data set [2] and in data set [4] were 101% and 103%, respectively. Further, the Activity in data set [3] is given as 118.77%.

For `C[C@@H]1O[C@@H](OC[C@H]2O[C@@H](Oc3c(-c4ccc(O)c(O)c4)oc4cc(O)cc(O)c4c3=O)[C@H](O)[C@@H](O)[C@@H]2O)[C@H](O)[C@H](O)[C@H]1O` [RUTIN], the concentration for half-maximal inhibition (IC50) in data set [1] was 24.3 µM; in data set [5] it was > 10 µM; in data set [6], > 10 µM; in data set [7] it was > 10 µM; in data set [8], > 10 µM. Also, the viability at 24 h, 20 µM was found to be 99.2% in data set [2] and 113% in data set [4]. Also, the Activity in data set [3] is listed as 108.27%.

Turning to `CCCCC/C=C/C(=O)CCc1ccc(O)c(OC)c1` [SHOGAOL], the Activity in data set [3] was 143.74%. In data set [4], the viability at 24 h, 20 µM turned out to be 104%.

Consider `CNC(=N)NCCC[C@H](N)C(=O)O` [TILARGININE], for which the half-maximal inhibitory concentration (IC50) in data set [1] came out at 21.2 µM. For the same compound, the viability at 24 h, 20 µM in data set [2] was found to be 120%.
